From ChEMBL document CHEMBL1123566, “Synthesis and cardiac electrophysiological activity of 2- and 3-[(substituted phenyl)alkyl]quinuclidines. Structure-activity relationships” (1987)

How the values were obtained:
Canis familiaris [1] = experiment: Mean arterial blood pressure was determined by intraduodenal administration of two dosages of 30 mg/kg of compound in anesthetized dogs. Value was reported for experiment 1; format: functional, Canis lupus familiaris
In short: (§1)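 Anesthetized dogs received two intraduodenal doses, the second cumulative (low dose/high dose). Left ventricular FRP and CT were measured 15, 30 and 45 min after dosing. Heart rate and mean blood pressure were taken during nonpacing intervals. Values are percent change from control. The vehicle was 5% dextrose in water/tragacanth. Activity was defined as ≥12% prolongation of FRP or CT.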

Canis familiaris [2] = experiment: Heart rate was determined by intraduodenal administration of two dosages of 10 mg/kg of compound in anesthetized dogs. Value was reported for experiment 2; format: functional, Canis lupus familiaris
In short: (§2)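 Anesthetized dogs; compound given intraduodenally, generally as two doses, the second a cumulative (high) dose. LV functional refractory period and conduction time measured 15, 30 and 45 min after dosing; heart rate and blood pressure measured during nonpacing intervals. Values are % change from control, given per individual animal. Active if FRP or CT prolonged by ≥12%.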

Canis familiaris [3] = species on record: Canis familiaris; experiment: In vitro electrophysiological evaluation in canine cardiac Purkinje fibres reported as % change for action potential duration at a concentration of 10 uM; format: functional, Canis lupus familiaris, Purkinje fiber
In short: (§3)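 Canine cardiac Purkinje fibres, intracellular microelectrode recording, paced at a basic cycle length of 1 s. APD95 and Vmax read simultaneously. Compound: 10 mM stock in deionized water, diluted into Tyrode's solution, tested over the stated concentration range. Each fibre used once as its own control. Result is % change from control, given at 10 µM or as the maximum with its concentration. M = <10% decrease or an increase in Vmax.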

Canis familiaris [4] = species on record: Canis familiaris; experiment: In vitro electrophysiological evaluation in canine cardiac Purkinje fibres reported as percent change Vmax at 10 uM at concentration range of 1-100 uM.; format: functional; conditions: Canis lupus familiaris, Purkinje fiber; in short: as §3
Canis familiaris [5] = experiment: Conduction time was determined by intraduodenal administration of 10 mg/kg (low dose) of compound in anesthetized dogs. Value was reported for experiment 3; format: functional, Canis lupus familiaris; in short: as §2
Canis familiaris [6] = experiment: Conduction time was determined by intraduodenal administration of 30 mg/kg (high dose) of compound in anesthetized dogs. Value was reported for experiment 1; format: functional, Canis lupus familiaris; in short: as §2
Canis familiaris [7] = experiment: Mean arterial blood pressure was determined by intraduodenal administration of two dosages of 30 mg/kg of compound in anesthetized dogs. Value was reported for experiment 3; format: functional, Canis lupus familiaris
Canis familiaris [8] = experiment: Heart rate was determined by intraduodenal administration of two dosages of 30 mg/kg of compound in anesthetized dogs. Value was reported for experiment 1; format: functional, Canis lupus familiaris; in short: as §2
Canis familiaris [9] = experiment: Conduction time was determined by intraduodenal administration of 10 mg/kg (low dose) of compound in anesthetized dogs. Value was reported for experiment 1; format: functional, Canis lupus familiaris; in short: as §2
Canis familiaris [10] = species on record: Canis familiaris; experiment: In vitro electrophysiological evaluation in canine cardiac Purkinje fibres reported as percent change Vmax at concentration range of 1-100 uM; conduction block; format: functional; conditions: Canis lupus familiaris; Purkinje fiber; in short: as §3
Canis familiaris [11] = species on record: Canis familiaris; experiment: In vitro electrophysiological evaluation in canine cardiac Purkinje fibres reported as percent change Vmax at 10 uM at concentration range of 1-100 uM; Minimal (<10% decrease or increase in V max).; format: functional; conditions: Canis lupus familiaris, Purkinje fiber; in short: as §3
Canis familiaris [12] = species on record: Canis familiaris; experiment: In vitro electrophysiological evaluation in canine cardiac ventricular muscle reported as maximum % change for conduction time(CT) at 0.1-10 uM concentration range; Minimal (<10% decrease or increase in CT).; format: functional, Canis lupus familiaris, Muscle tissue
In short: (§4)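 Canine right ventricle and papillary muscle strips in oxygenated Tyrode's solution, fitted with stimulating and recording electrodes. The extra-stimulus conduction-interval method was adapted for in vitro use. FRP and CT were read from a conduction-interval curve before and after various compound concentrations, and expressed as percent change from control. Compounds were taken from 10 mM deionized-water stock into Tyrode's. Each strip was used once as its own control.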

Canis familiaris [13] = experiment: Left ventricular refractory period was determined by intraduodenal administration of 30 mg/kg (high dose) of compound in anesthetized dogs. Value was reported for experiment 2; format: functional, Canis lupus familiaris, Cardiac ventricle; in short: as §1
Canis familiaris [14] = experiment: Conduction time was determined by intraduodenal administration of 30 mg/kg (high dose) of compound in anesthetized dogs. Value was reported for experiment 2; format: functional, Canis lupus familiaris; in short: as §2
Canis familiaris [15] = experiment: Heart rate was determined by intraduodenal administration of two dosages of 30 mg/kg of compound in anesthetized dogs. Value was reported for experiment 2; format: functional, Canis lupus familiaris; in short: as §2
Canis familiaris [16] = species on record: Canis familiaris; experiment: In vitro electrophysiological evaluation in canine cardiac ventricular muscle reported as % change for conduction time(CT) at 10 uM at 0.1-10 uM concentration range; Minimal (<10% decrease or increase in CT).; format: functional, Canis lupus familiaris, Muscle tissue
Canis familiaris [17] = experiment: Mean arterial blood pressure was determined by intraduodenal administration of two dosages of 10 mg/kg of compound in anesthetized dogs. Value was reported for experiment 2; format: functional, Canis lupus familiaris; in short: as §1
Canis familiaris [18] = experiment: Conduction time was determined by intraduodenal administration of 30 mg/kg (high dose) of compound in anesthetized dogs. Value was reported for experiment 3; format: functional, Canis lupus familiaris; in short: as §2
Canis familiaris [19] = experiment: Mean arterial blood pressure was determined by intraduodenal administration of two dosages of 30 mg/kg of compound in anesthetized dogs. Value was reported for experiment 2; format: functional, Canis lupus familiaris; in short: as §1
Canis familiaris [20] = species on record: Canis familiaris; experiment: In vitro electrophysiological activity in canine cardiac occurred is 10 uM; format: functional, Canis lupus familiaris, Heart
Canis familiaris [21] = species on record: Canis familiaris; experiment: In vitro electrophysiological evaluation in canine cardiac Purkinje fibres reported as percent change Vmax at 10 uM at concentration range of 0.1-10 uM; Minimal (<10% decrease or increase in V max).; format: functional; conditions: Canis lupus familiaris, Purkinje fiber; in short: as §3
Canis familiaris [22] = experiment: Heart rate was determined by intraduodenal administration of two dosages of 10 mg/kg of compound in anesthetized dogs. Value was reported for experiment 3; format: functional, Canis lupus familiaris; in short: as §2
Canis familiaris [23] = species on record: Canis familiaris; experiment: In vitro electrophysiological evaluation in canine cardiac ventricular muscle reported as % change for the functional refractory period (FRP) at 10 uM at concentration range of 0.1-10 uM; set-up: species or system Canis lupus familiaris, Muscle tissue; in short: as §4
Canis familiaris [24] = experiment: Heart rate was determined by intraduodenal administration of two dosages of 30 mg/kg of compound in anesthetized dogs. Value was reported for experiment 3; format: functional, Canis lupus familiaris; in short: as §2
Canis familiaris [25] = experiment: Conduction time was determined by intraduodenal administration of 10 mg/kg (low dose) of compound in anesthetized dogs. Value was reported for experiment 2; format: functional, Canis lupus familiaris; in short: as §2
Canis familiaris [26] = experiment: Left ventricular refractory period was determined by intraduodenal administration of 30 mg/kg (high dose) of compound in anesthetized dogs. Value was reported for experiment 1; format: functional, Canis lupus familiaris, Cardiac ventricle; in short: as §1
Canis familiaris [27] = species on record: Canis familiaris; experiment: In vitro electrophysiological evaluation in canine cardiac Purkinje fibres reported as percent change Vmax at concentration range of 0.1-10 uM; Minimal (<10% decrease or increase in V max).; format: functional; conditions: Canis lupus familiaris; Purkinje fiber; in short: as §3
Canis familiaris [28] = experiment: Heart rate was determined by intraduodenal administration of two dosages of 10 mg/kg of compound in anesthetized dogs. Value was reported for experiment 1; format: functional, Canis lupus familiaris; in short: as §2
Canis familiaris [29] = experiment: Left ventricular refractory period was determined by intraduodenal administration of 30 mg/kg (high dose) of compound in anesthetized dogs. Value was reported for experiment 3; format: functional, Canis lupus familiaris, Cardiac ventricle; in short: as §1
Canis familiaris [30] = experiment: Mean arterial blood pressure was determined by intraduodenal administration of two dosages of 10 mg/kg of compound in anesthetized dogs. Value was reported for experiment 1; format: functional, Canis lupus familiaris; in short: as §1
Canis familiaris [31] = experiment: Left ventricular refractory period was determined by intraduodenal administration of 10 mg/kg (low dose) of compound in anesthetized dogs. Value was reported for experiment 1; format: functional, Canis lupus familiaris, Cardiac ventricle; in short: as §1
Canis familiaris [32] = experiment: Left ventricular refractory period was determined by intraduodenal administration of 10 mg/kg (low dose) of compound in anesthetized dogs. Value was reported for experiment 3; format: functional, Canis lupus familiaris, Cardiac ventricle; in short: as §1
Canis familiaris [33] = species on record: Canis familiaris; experiment: In vitro electrophysiological evaluation in canine cardiac ventricular muscle reported as maximum % change for functional refractory period (FRP) at 0.1-10 uM concentration range; concentration at which it occurred is 10 uM; set-up: species or system Canis lupus familiaris, Muscle tissue; in short: as §4
Canis familiaris [34] = species on record: Canis familiaris; experiment: In vitro electrophysiological activity in canine cardiac occurred is 100 uM; format: functional, Canis lupus familiaris, Heart
Canis familiaris [35] = experiment: Mean arterial blood pressure was determined by intraduodenal administration of two dosages of 10 mg/kg of compound in anesthetized dogs. Value was reported for experiment 3; format: functional, Canis lupus familiaris
Canis familiaris [36] = experiment: Left ventricular refractory period was determined by intraduodenal administration of 10 mg/kg (low dose) of compound in anesthetized dogs. Value was reported for experiment 2; format: functional, Canis lupus familiaris, Cardiac ventricle; in short: as §1

## CC(=O)C(CC1C(=O)C2CCN1CC2)C(=O)c1ccc(Cl)cc1.Cl (stereo unspecified)
Canis familiaris [1]
  Mean blood pressure: -6%
Canis familiaris [2]
  HR: -14%
Canis familiaris [3]
  APD95: 23%
Canis familiaris [4]
  Vmax: -10%
Canis familiaris [5]
  CT: 8%
Canis familiaris [6]
  CT: 9%
Canis familiaris [7]
  Mean blood pressure: 7%
Canis familiaris [8]
  HR: 2%
Canis familiaris [9]
  CT: 3%
Canis familiaris [10]
  Vmax: 100%
Canis familiaris [11]
  Vmax: < 10%
Canis familiaris [12]
  CT: <10%
Canis familiaris [13]
  LV FRP: 18%
Canis familiaris [14]
  CT: 7%
Canis familiaris [15]
  HR: -28%
Canis familiaris [16]
  CT: <10%
Canis familiaris [17]
  Mean blood pressure: -4%
Canis familiaris [18]
  CT: 13%
Canis familiaris [19]
  Mean blood pressure: -16%
Canis familiaris [20]
  APD95: 23%
Canis familiaris [21]
  Vmax: < 10%
Canis familiaris [22]
  HR: -15%
Canis familiaris [23]
  FRP: 24%
Canis familiaris [24]
  HR: -22%
Canis familiaris [25]
  CT: 0%
Canis familiaris [26]
  LV FRP: 1%
Canis familiaris [27]
  Vmax: < 10%
Canis familiaris [28]
  HR: 1%
Canis familiaris [29]
  LV FRP: 15%
Canis familiaris [30]
  Mean blood pressure: -5%
Canis familiaris [31]
  LV FRP: 4%
Canis familiaris [32]
  LV FRP: 11%
Canis familiaris [33]
  FRP: 24%
Canis familiaris [34]
  APD95: -16%
Canis familiaris [35]
  Mean blood pressure: 7%
Canis familiaris [36]
  LV FRP: 11%
